Laboratory results as given in PMC5766731 (Clinical Pharmacokinetics, 2017).

Assays:
Format in all cases: in vivo, human
[1] = Part I single ascending-dose pharmacokinetics; settings: for t max / AUCt / AUC∞ / C max / CL/F_obs / V z/F_obs / t ½ / λz: part I, fasted; for t max: mean (range) per footnote; for AUCt / AUC∞ / C max / CL/F_obs / V z/F_obs / t ½ / λz: mean ± SD
[2] = Part III sex and food effect pharmacokinetics; settings: for AUCt / AUC∞ / C max / CL/F_obs / HL_Lambda_z (terminal half-life) / V z/F_obs / λz: part III, single oral 150 mg, n = 10, mean ± SD
Method in brief: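 Open-label crossover at a single 150 mg oral dose, with at least 14 days washout and an overnight fast of at least 10 h before each dose. Period I: 12 subjects (6 men, 6 women), fasted. Period II: 10 subjects (5 men, 5 women) given a high-fat, roughly 800–1000 calorie breakfast 30 min pre-dose. Drug measured in diluted blood by LC-MS/MS (2–5000 ng/mL). Food effect tested by two-sided t test, α = 0.05.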

[3] = system: serum erythropoietin (EPO), hemoglobin, hematocrit, reticulocyte count; assay: Part II pharmacodynamics; settings: for serum EPO C max: placebo 11.0 mIU/L
Method in brief: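 Serum EPO, hemoglobin, hematocrit and reticulocyte count were measured in blood taken before and after oral dosing. Regimens: part I single fasted doses 10–300 mg vs placebo; part II 100–300 mg on Days 1, 3, 5 vs placebo; part III single 150 mg, fasted vs fed, men and women. EPO expressed baseline-corrected. Post-dose vs baseline compared by paired two-sided t test, α = 0.05.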

Question: What does the source list for `O=C(O)CNC(=O)c1c(O)c2ccccc2n(OCC2CC2)c1=O` [ZYAN1]?
Answer: dose proportionality of C max and AUC ([1]; 30-fold single dose range, slight deviation at higher doses): almost dose-proportional increase; V d, range ([1]; across single doses 10-300 mg): 28 to 47 L; apparent oral CL, range ([1]; across single doses 10-300 mg): 2 to 2.9 L/h; t max ([1]; single oral dose 10 mg): 2.50 (1.50–3.00) h; AUCt ([1]; single oral dose 10 mg): 3597.269 ± 549.116 ng·h/mL; AUC∞ ([1]; single oral dose 10 mg): 3659.531 ± 551.508 ng·h/mL; C max ([1]; single oral dose 10 mg): 566.467 ± 163.031 ng/mL; CL/F_obs ([1]; single oral dose 10 mg): 2784.592 ± 417.679 mL/h; V z/F_obs ([1]; single oral dose 10 mg): 27,683.707 ± 4805.113 mL; t ½ ([1]; single oral dose 10 mg): 6.976 ± 1.390 h; λz ([1]; single oral dose 10 mg): 0.102 ± 0.019 h⁻¹; t max ([1]; single oral dose 25 mg): 1.25 (1.00–2.50) h; AUCt ([1]; single oral dose 25 mg): 9177.789 ± 2359.163 ng·h/mL; AUC∞ ([1]; single oral dose 25 mg): 9269.839 ± 2396.986 ng·h/mL; C max ([1]; single oral dose 25 mg): 1634.500 ± 299.429 ng/mL; CL/F_obs ([1]; single oral dose 25 mg): 2870.759 ± 817.646 mL/h; V z/F_obs ([1]; single oral dose 25 mg): 27,950.696 ± 5329.29 mL; t ½ ([1]; single oral dose 25 mg): 6.917 ± 0.923 h; λz ([1]; single oral dose 25 mg): 0.102 ± 0.016 h⁻¹; t max ([1]; single oral dose 50 mg): 2.25 (1.00–5.00) h; AUCt ([1]; single oral dose 50 mg): 24,518.328 ± 5125.235 h·ng/mL; AUC∞ ([1]; single oral dose 50 mg): 24,847.379 ± 5242.290 h·ng/mL; C max ([1]; single oral dose 50 mg): 2959.333 ± 686.898 ng/mL; CL/F_obs ([1]; single oral dose 50 mg): 2084.748 ± 417.943 mL/h; V z/F_obs ([1]; single oral dose 50 mg): 30,578.971 ± 10,323.282 mL; t ½ ([1]; single oral dose 50 mg): 10.434 ± 3.857 h; λz ([1]; single oral dose 50 mg): 0.074 ± 0.024 h⁻¹; t max ([1]; single oral dose 100 mg): 2.25 (1.00–5.00) h; AUCt ([1]; single oral dose 100 mg): 46,844.762 ± 13,259.837 h·ng/mL; AUC∞ ([1]; single oral dose 100 mg): 47,320.651 ± 13,358.696 h·ng/mL; C max ([1]; single oral dose 100 mg): 6745.000 ± 1958.132 ng/mL; CL/F_obs ([1]; single oral dose 100 mg): 2271.507 ± 686.413 mL/h; V z/F_obs ([1]; single oral dose 100 mg): 33,572.508 ± 10,971.959 mL; t ½ ([1]; single oral dose 100 mg): 10.685 ± 3.249 h; λz ([1]; single oral dose 100 mg): 0.071 ± 0.023 h⁻¹; t max ([1]; single oral dose 150 mg): 3.00 (2.50–5.00) h; AUCt ([1]; single oral dose 150 mg): 54,401.071 ± 12,592.181 h·ng/mL; AUC∞ ([1]; single oral dose 150 mg): 54,672.481 ± 12,686.075 h·ng/mL; C max ([1]; single oral dose 150 mg): 8119.333 ± 1269.627 ng/mL; CL/F_obs ([1]; single oral dose 150 mg): 2891.042 ± 782.208 mL/h; V z/F_obs ([1]; single oral dose 150 mg): 46,536.434 ± 9434.457 mL; t ½ ([1]; single oral dose 150 mg): 11.357 ± 1.616 h; λz ([1]; single oral dose 150 mg): 0.062 ± 0.008 h⁻¹; t max ([1]; single oral dose 200 mg): 2.25 (1.50–5.00) h; AUCt ([1]; single oral dose 200 mg): 76,515.016 ± 6992.709 h·ng/mL; AUC∞ ([1]; single oral dose 200 mg): 76,728.333 ± 7061.227 h·ng/mL; C max ([1]; single oral dose 200 mg): 12,080.667 ± 3430.123 ng/mL; CL/F_obs ([1]; single oral dose 200 mg): 2625.566 ± 248.239 mL/h; V z/F_obs ([1]; single oral dose 200 mg): 36,035.031 ± 6400.263 mL; t ½ ([1]; single oral dose 200 mg): 9.502 ± 1.270 h; λz ([1]; single oral dose 200 mg): 0.074 ± 0.01 h⁻¹; t max ([1]; single oral dose 300 mg): 2.00 (1.00–5.00) h; AUCt ([1]; single oral dose 300 mg): 115,898.815 ± 45,549.563 h·ng/mL; AUC∞ ([1]; single oral dose 300 mg): 116,226.587 ± 45,834.174 h·ng/mL; C max ([1]; single oral dose 300 mg): 17,858.333 ± 2899.189 ng/mL; CL/F_obs ([1]; single oral dose 300 mg): 2835.924 ± 799.195 mL/h; V z/F_obs ([1]; single oral dose 300 mg): 38,836.681 ± 12,903.706 mL; t ½ ([1]; single oral dose 300 mg): 9.484 ± 1.325 h; λz ([1]; single oral dose 300 mg): 0.074 ± 0.011 h⁻¹; t ½, range ([1]; single doses 10-300 mg): 6.9 to 11.3 h; median time to C max (t max) ([1]; single doses 10-300 mg (30-fold range)): approximately 2.5 h; decrease of C max by ingestion of food ([2]; fed vs fasting, single 150 mg): 2.39 times; AUCt ([2]; Fasting): 71,331.577 ± 25,663.234 h·ng/mL; AUC∞ ([2]; Fasting): 71,696.758 ± 25,837.440 h·ng/mL; C max ([2]; Fasting): 10,352.800 ± 3076.528 ng/mL; CL/F_obs ([2]; Fasting): 2479.865 ± 1333.719 mL/h; HL_Lambda_z (terminal half-life) ([2]; Fasting): 11.048 ± 3.378 h; V z/F_obs ([2]; Fasting): 37,927.046 ± 18,082.141 mL; λz ([2]; Fasting): 0.067 ± 0.015 h⁻¹; AUCt ([2]; Fed (high-fat breakfast)): 59,005.375 ± 16,846.249 h·ng/mL; AUC∞ ([2]; Fed (high-fat breakfast)): 59,561.279 ± 17,228.977 h·ng/mL; C max ([2]; Fed (high-fat breakfast)): 4322.000 ± 1317.961 ng/mL; CL/F_obs ([2]; Fed (high-fat breakfast)): 2801.105 ± 1109.706 mL/h; HL_Lambda_z (terminal half-life) ([2]; Fed (high-fat breakfast)): 11.328 ± 3.691 h; V z/F_obs ([2]; Fed (high-fat breakfast)): 45,070.176 ± 19,928.748 mL; λz ([2]; Fed (high-fat breakfast)): 0.066 ± 0.017 h⁻¹; AUC values, fed vs fasting ([2]; single 150 mg): decreased; mean C max, male vs female subjects ([2]; single 150 mg): not statistically significant; mean t ½, fed vs. fasted ([2]; single 150 mg): similar; exposure, female vs male subjects ([2]; single 150 mg, small group, qualitative): female subjects had a higher exposure than males; lag in time to EPO C max from pharmacokinetic t max ([3]; multiple dosing, similar to single dosing): 6 to 8 h; serum EPO C max ([3]; part II, 100 mg on Days 1, 3, 5): 14.4 mIU/L; serum EPO C max ([3]; part II, 300 mg on Days 1, 3, 5): 60.5 mIU/L; hemoglobin increase on any timepoint, seen in more subjects than placebo ([3]; part II, higher threshold): > 1.0 gm%
